Test results taken from ChEMBL document CHEMBL1155883, “5-Alkyl-6-benzyl-2-(2-oxo-2-phenylethylsulfanyl)pyrimidin-4(3H)-ones, a series of anti-HIV-1 agents of the dihydro-alkoxy-benzyl-oxopyrimidine family with peculiar structure-activity relationship profile” (J Med Chem, 2008).

Experiments:
[1] = tested on: Human immunodeficiency virus 1; experiment: Antiviral activity against HIV1 NL4-3 in human MT4 cells assessed as inhibition of virus-induced cytopathogenicity by MTT assay; type: functional, organism-based; conditions: Human immunodeficiency virus 1, NL4-3, MT4
In short: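 MT-4 lymphoid cells infected with wild-type HIV-1 NL4-3 in the presence of a range of compound concentrations. Viable cells were counted by MTT colorimetric read-out at day 5 post-infection. EC50 is the concentration giving 50% protection from virus-induced cytopathic effect. Means ± SD from at least two or three experiments.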

[2] = Cytotoxicity against human MT4 cells by MTT assay; type: cell-based
In short: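 Mock-infected MT-4 cells were exposed to a range of compound concentrations. Viability was read by MTT at day 5. CC50 is the concentration that kills 50% of uninfected cells. The top concentration was limited by compound precipitation in culture medium. Means ± SD from at least two or three experiments.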

[3] = Selectivity index, ratio of CC50 for human MT4 cells to EC50 for HIV1 NL4-3; type: toxicity, cell-based; conditions: read-out: Ratio CC50/EC50
In short: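 Computed as CC50/EC50. CC50 comes from MTT viability of mock-infected MT-4 cells and EC50 from MTT protection of NL4-3-infected MT-4 cells, both read at day 5.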

[4] = tested on: Human immunodeficiency virus 1; experiment: Antiviral activity against HIV1 isolates with reverse transcriptase K103N mutation in human MT4 cells assessed as inhibition of virus-induced cytopathogenicity by MTT assay; type: functional, organism-based; conditions: Human immunodeficiency virus 1, MT4
In short: (§1)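 MT-4 lymphoid cells infected with HIV-1 carrying RT K103N, Y181C or Y188L, in the presence of different drug concentrations. Viable cells counted at day 5 postinfection by MTT colorimetric assay. EC50 is the concentration that inhibits 50% of the HIV-induced cytopathic effect.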

[5] = tested on: Human immunodeficiency virus 1; experiment: Resistance index, ratio of EC50 for drug-resistant HIV1 isolate with reverse transcriptase K103N mutation to EC50 for wild type HIV1 NL4-3; type: functional
In short: (§2)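 Fold resistance is the EC50 against the K103N, Y181C or Y188L mutant strain divided by the EC50 against wt NL4-3. Each EC50 is from MT-4 cells infected in the presence of different drug concentrations, with viability read by MTT at day 5 postinfection.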

[6] = tested on: Human immunodeficiency virus 1; experiment: Antiviral activity against HIV1 isolates with reverse transcriptase Y181C mutation in human MT4 cells assessed as inhibition of virus-induced cytopathogenicity by MTT assay; type: functional, organism-based; conditions: Human immunodeficiency virus 1, MT4; in short: as §1
[7] = tested on: Human immunodeficiency virus 1; experiment: Antiviral activity against HIV1 isolates with reverse transcriptase Y188L mutation in human MT4 cells assessed as inhibition of virus-induced cytopathogenicity by MTT assay; type: functional, organism-based; conditions: Human immunodeficiency virus 1, MT4; in short: as §1
[8] = tested on: Human immunodeficiency virus 1; experiment: Resistance index, ratio of ID50 for reverse transcriptase K103N mutant to IC50 for wild-type HIV1 sreverse transcriptase
In short: (§3)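 Recombinant wt and K103N, L100I or Y181I HIV-1 RT (>95% pure), 2-4 nM. RNA-dependent DNA polymerase assay on 0.5 µg poly(rA)/oligo(dT) 10:1 (0.3 µM 3'-OH ends) with 10 µM [3H]-dTTP and 8% final DMSO. Aliquots taken every 2 min. Inhibitor range 0.2-5× ID50, fitted to a noncompetitive model. Fold resistance is mutant ID50 divided by wt ID50.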

[9] = tested on: Human immunodeficiency virus 1; experiment: Resistance index, ratio of ID50 for reverse transcriptase Y181I mutant to IC50 for wild-type HIV1 reverse transcriptase; in short: as §3
[10] = tested on: Human immunodeficiency virus 1; experiment: Resistance index, ratio of ID50 for reverse transcriptase L100I mutant to IC50 for wild-type HIV1 reverse transcriptase; in short: as §3
[11] = tested on: Human immunodeficiency virus 1; experiment: Resistance index, ratio of EC50 for drug-resistant HIV1 isolate with reverse transcriptase Y181C mutation to EC50 for wild type HIV1 NL4-3; type: functional; in short: as §2
[12] = biological target: Human immunodeficiency virus type 1 reverse transcriptase (Human immunodeficiency virus 1) (UniProt Q72547)
[13] = tested on: Human immunodeficiency virus type 1 reverse transcriptase (Human immunodeficiency virus 1), Q72547 [K103N]
[14] = tested on: Human immunodeficiency virus type 1 reverse transcriptase (Human immunodeficiency virus 1), Q72547 [Y181I]
[15] = tested on: Human immunodeficiency virus type 1 reverse transcriptase (Human immunodeficiency virus 1), Q72547 [L100I]

SMILES	EC50 [1] [nM]	CC50 [2] [µM]	selectivity ratio [3]	EC50 [4] [µM]	Ratio EC50 [5]	EC50 [6] [nM]	EC50 [7] [µM]	Ratio [8]	Ratio [9]	Ratio [10]	Ratio EC50 [11]	ID50 [12] [µM]	ID50 [13] [µM]	ID50 [14] [µM]	ID50 [15] [µM]
Cc1ccnc2c1NC(=O)c1cccnc1N2C1CC1 [NEVIRAPINE]	130	> 7	> 54	4.96	38	> 7000	> 7	17	87	22	–	–	–	–	–
CCc1c(Cc2c(F)cccc2F)nc(SCC(=O)c2ccc(F)cc2)[nH]c1=O	19	> 60	> 3160	5.14	270	720	> 60	60	8	113	38	0.061	3.65	0.51	6.9
CCC(C)c1c(Cc2c(F)cccc2Cl)nc(SCC(=O)c2ccc(F)cc2)[nH]c1=O (centres undefined)	17	> 54	> 3180	> 54	–	860	> 54	–	–	1360	51	0.024	> 40	> 40	32.7
CC(C)c1c(Cc2c(F)cccc2F)nc(SCC(=O)c2ccccc2)[nH]c1=O	2	> 60	> 30000	4.46	2230	240	> 60	198	–	600	120	0.008	1.58	> 40	4.8
CC(C)c1c(Cc2c(F)cccc2F)nc(SCC(=O)c2ccc(F)cc2)[nH]c1=O	5	> 58	> 11600	> 58	–	180	> 58	71	–	70	36	0.082	5.82	> 40	5.7
O=C(CSc1nc(Cc2c(F)cccc2Cl)cc(=O)[nH]1)c1ccccc1	1260	> 13	> 10	> 13	–	> 13000	> 13	1000	200	750	–	0.002	2	0.4	1.5
Cc1c(Cc2c(F)cccc2F)nc(SCC(=O)c2ccc(F)cc2)[nH]c1=O	25	> 62	> 2480	> 62	–	350	> 62	29	4	96	14	0.41	12	1.71	39.2
Cc1c(Cc2c(F)cccc2Cl)nc(SCC(=O)c2ccc(F)cc2)[nH]c1=O	2	> 59	> 29500	8.72	4360	280	> 59	30	4	49	140	0.18	5.35	0.7	8.8
CCc1c(Cc2c(F)cccc2F)nc(SCC(=O)c2ccccc2)[nH]c1=O	12	56	4670	1.3	108	200	> 56	86	19	126	17	0.043	3.7	0.82	5.4
O=C(CSc1nc(Cc2c(Cl)cccc2Cl)cc(=O)[nH]1)c1ccc(F)cc1	780	> 59	> 76	> 59	–	> 59000	> 59	46	46	124	–	0.21	9.7	9.7	26.1
Cc1c(Cc2c(F)cccc2Cl)nc(SCC(=O)c2ccccc2)[nH]c1=O	45	> 12	> 267	9.48	211	1680	> 12	1920	100	275	37	0.012	23	1.2	3.3
Cc1c(Cc2c(F)cccc2F)nc(SCC(=O)c2ccccc2)[nH]c1=O	15	65	4330	19	1267	520	> 65	32	5	38	35	0.33	10.4	1.68	12.7
COc1ccc(CSc2nc(Cc3c(Cl)cccc3Cl)c(C)c(=O)[nH]2)cc1	–	32	4570	–	671	–	> 32	25500	37500	–	–	–	–	–	–
CCC(C)c1c(Cc2c(F)cccc2Cl)nc(SCC(=O)c2ccc(OC)cc2)[nH]c1=O (centres undefined)	6	40	> 6670	> 40	–	> 40000	> 40	84	1130	3910	–	0.007	0.59	7.9	27.4
CCc1c(Cc2c(Cl)cccc2Cl)nc(SCC(=O)c2ccc(OC)cc2)[nH]c1=O	3300	> 54	> 16	> 54	–	24100	> 54	21	6	105	7	0.023	0.48	0.14	2.42
CCc1c(Cc2c(F)cccc2Cl)nc(SCC(=O)c2ccc(OC)cc2)[nH]c1=O	20	> 11	> 550	4.16	208	840	> 11	–	–	414	42	0.007	> 40	> 40	2.9
COc1ccc(C(=O)CSc2nc(Cc3c(F)cccc3Cl)c(C)c(=O)[nH]2)cc1	200	> 12	> 60	> 12	–	1570	> 12	150	67	1390	8	0.018	2.7	1.2	25
CCc1c(Cc2c(F)cccc2Cl)nc(SCC(=O)c2ccc(F)cc2)[nH]c1=O	5	> 57	> 11400	4.14	828	1930	> 57	50	12	170	386	0.033	1.64	0.38	5.6
